XiGFP reactiv: activators of inactive X chromosome reactivation, primary screen, imaging, XiGFP fibroblasts, GFP high-content imaging, set 2; XiGFP mouse fibroblasts, % GFP-positive cells imaging, 3 d; cells co-treated with 5-aza-dC sensitizer; scaled so ellipticine positive control = 100%; activation, % at 7.58 µM; actives 0.055% (n = 360,000); AID 743238, 2013;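 active = mean normalized replicate activation at least 10% and every replicate at or above 10%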;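 also: 0% = median of on-plate neutral control wells and 100% = ellipticine 6 µM median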
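Assay system – SV40-immortalized XiGFP fibroblast cells, line 68-5-11 · Buffer or medium – DMEM supplemented with 5-aza-dC as sensitizing agent · Dosing – one concentration, pinned · Benchmarks – positive control ellipticine, 6 µM final · Times – 3 days compound exposure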
E-sel inducer: E-selectin induction in HUVECs, primary screen, imaging, HUVEC, immunofluorescence imaging, single point; activation, % at 7.58 µM; actives 0.37% (n = 260,000); AID 686992, 2013; normalized: neutral wells 0, TNF-alpha wells 100; P16581;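 active = mean E-selectin-positive cell signal at least 10% of the positive control, reached in at least 60% of replicates, without over 20% cell loss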
Target sequence (P16581 whole entry, looked up): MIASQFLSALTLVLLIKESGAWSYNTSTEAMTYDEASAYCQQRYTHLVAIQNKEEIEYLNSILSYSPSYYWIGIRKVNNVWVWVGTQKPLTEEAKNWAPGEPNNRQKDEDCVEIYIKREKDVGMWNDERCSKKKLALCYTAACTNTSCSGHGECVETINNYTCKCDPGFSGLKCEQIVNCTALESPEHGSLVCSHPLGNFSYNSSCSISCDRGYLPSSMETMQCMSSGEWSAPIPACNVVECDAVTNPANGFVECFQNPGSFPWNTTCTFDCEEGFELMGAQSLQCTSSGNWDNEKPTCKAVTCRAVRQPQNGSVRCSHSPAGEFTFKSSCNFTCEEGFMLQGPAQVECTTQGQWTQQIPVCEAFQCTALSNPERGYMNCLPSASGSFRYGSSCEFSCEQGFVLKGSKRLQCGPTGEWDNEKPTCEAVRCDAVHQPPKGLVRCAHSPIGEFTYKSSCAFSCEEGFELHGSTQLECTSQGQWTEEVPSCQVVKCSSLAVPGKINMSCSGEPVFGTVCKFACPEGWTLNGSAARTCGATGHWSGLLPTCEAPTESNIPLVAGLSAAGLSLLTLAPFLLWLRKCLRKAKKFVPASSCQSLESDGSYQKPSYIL
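System: HUVEC / Compound: single concentration / Signal: immunofluorescence imaging / Read-out: percent E-selectin-positive cells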
* hit, by the source's call; . = no result shown. Only a selection was taken, and hits are over-represented in it overall.

SMILES | XiGFP reactiv | E-sel inducer
Cc1noc(C)c1NC(=O)N(C)C[C@@H]1Oc2ccc(NC(=O)c3ccncc3)cc2C(=O)N([C@H](C)CO)C[C@@H]1C | 0 | 421*
Cc1cccc(CN(C)C[C@@H]2Oc3ncc(C#Cc4ccccc4)cc3C(=O)N([C@H](C)CO)C[C@@H]2C)c1 | 15* | -6
Cc1ccc(S(=O)(=O)N[C@@H]2C=C[C@@H](CC(=O)N3CCC(Cc4ccccc4)CC3)O[C@H]2CO)cc1 | -1 | 1
C[C@@H]1CN([C@H](C)CO)C(=O)c2cc(C#CCN(C)C)cnc2O[C@@H]1CN(C)Cc1ccc(F)cc1 | -1 | 0
C[C@H](CO)N1C[C@H](C)[C@H](CN(C)Cc2ccc(Cl)c(Cl)c2)Oc2c(NC(=O)c3ccc(-c4nccs4)cc3)cccc2C1=O | -1 | -7
COc1ccc(NC(=O)N(C)C[C@H]2Oc3cc(C#CCN(C)C)ccc3S(=O)(=O)N([C@H](C)CO)C[C@H]2C)cc1 | 0 | 0
C/C(=N\NC(=O)c1cc(-c2ccccc2C)nc2ccccc12)c1cccnc1 | 0 | 50*
CCC(C)NC(=O)CN1C(=O)c2cccc3cccc1c23 (centres undefined) | 0 | .
COc1ccc(S(=O)(=O)N(C)C[C@H]2Oc3ccc(NC(=O)c4ccncc4)cc3C(=O)N([C@H](C)CO)C[C@H]2C)cc1 | 0 | 28*
COc1cc(/C=C/C(=O)OCC(=O)Nc2ccc(Cl)cn2)ccc1O | 0 | 47*
C[C@@H]1CN([C@H](C)CO)C(=O)c2cccc(NC(=O)c3ccncc3)c2O[C@H]1CN(C)Cc1ccc(C(=O)Nc2ccccc2N)cc1 | 0 | 5
C[C@@H]1CN([C@@H](C)CO)C(=O)c2cccc(NC(=O)Nc3ccc4c(c3)OCO4)c2O[C@H]1CN(C)S(=O)(=O)c1ccc(F)cc1 | 0 | 55*
CCCNC(=O)Nc1ccc2c(c1)C(=O)N(C)C[C@@H](OC)[C@@H](C)CN(C(C)=O)[C@@H](C)CO2 | 1 | 0
C[C@@H]1CN([C@@H](C)CO)C(=O)c2cccc(NS(C)(=O)=O)c2O[C@H]1CN(C)C | 0 | -2
C[C@@H]1CN([C@@H](C)CO)C(=O)c2cc(-c3cccc(F)c3)cnc2O[C@H]1CN(C)CC1CCOCC1 | -1 | 0
C[C@@H]1CCCCO[C@@H](CN(C)S(=O)(=O)c2cn(C)cn2)[C@@H](C)CN([C@@H](C)CO)C(=O)c2cc(NS(=O)(=O)c3ccc(Cl)cc3)ccc2O1 | 0 | .
CN(Cc1ccsc1)C(=O)CCc1nnc(CCCc2ccccc2)o1 | . | 27*
C[C@@H]1CN([C@H](C)CO)C(=O)c2cc(NS(=O)(=O)c3cn(C)cn3)ccc2O[C@H]1CN(C)C(=O)Nc1ccc(F)cc1 | 0 | -3
O=C(O)c1cc(Cl)ccc1-c1ccc(/C=C/c2cc(C(F)(F)F)[nH]c(=O)n2)o1 | 0 | .
Cc1noc(C)c1S(=O)(=O)Nc1ccc2c(c1)C(=O)N([C@@H](C)CO)C[C@@H](C)[C@@H](CN(C)Cc1ccc3c(c1)OCO3)OCCCC[C@@H](C)O2 | 0 | 0
COc1ccc(C(NC(=O)c2ccc(F)cc2)c2ccccc2)cc1 (centres undefined) | 0 | .
CN1CCS/C1=C/C=C1/SC(=S)N(Cc2ccccc2)C1=O | 6 | .
C[C@H]1CN([C@@H](C)CO)C(=O)c2cccc(NS(=O)(=O)c3ccccc3)c2O[C@H]1CN(C)S(=O)(=O)c1ccccc1 | 0 | 1
O=C(C1CCCC1)N1CC[C@@H]2[C@@H](CO)Nc3ccc(C#Cc4ccc(F)cc4)cc3[C@@H]21 | 0 | 11
CC(=O)NC1C(=O)N(CCN2CCOCC2)c2ccc(Cl)cc21 (centres undefined) | 0 | 0
SMILES | XiGFP reactiv | E-sel inducer
CC(C)c1ccc(S(=O)(=O)N2CCC(C(=O)NCC3(N(C)C)CCCCC3)CC2)cc1 | 0 | .
CCOc1ccc2[nH]cc(S(=O)(=O)c3ccc(C)cc3)c(=O)c2c1 | 0 | 2
COc1ccc(CN(C)C[C@H]2Oc3ccc(NC(=O)Nc4ccc(F)cc4)cc3CC(=O)N([C@@H](C)CO)C[C@@H]2C)cc1 | 0 | 8
CO[C@H]1CN(C)C(=O)c2ccc(NC(=O)C3CC3)cc2OC[C@@H](C)N(C(=O)C2CCOCC2)C[C@@H]1C | 0 | 0
O=C(c1ccc2c(c1)OCO2)N1CC2(C1)[C@H](c1ccccc1)[C@H](CO)N2C(=O)C1CCCC1 | 0 | 0
O=C(COC(=O)/C=C/c1cccc([N+](=O)[O-])c1)Nc1cccnc1Cl | 0 | 124*
N#Cc1ccc(-c2ccc3c(c2)[C@@H]2[C@@H](CCN2C(=O)C2CCC2)[C@H](CO)N3)cc1 | 0 | 0
CCC(=O)N1CC[C@@H]2[C@H](CO)Nc3ccc(C#Cc4ccc(F)cc4)cc3[C@@H]21 | 0 | 59*
C[C@H](CO)N1C[C@H](C)[C@H](CN(C)S(C)(=O)=O)Oc2c(NS(C)(=O)=O)cccc2C1=O | 0 | 64*
Cc1noc(C)c1S(=O)(=O)Nc1ccc2c(c1)C(=O)N([C@@H](C)CO)C[C@H](C)[C@H](CN(C)S(=O)(=O)c1ccc(F)cc1)OCCCC[C@H](C)O2 | 0 | 0
CCN1C(=O)[C@@H]2Cc3c([nH]c4ccccc34)C(c3cc(OC)c(OC)c(OC)c3)N2C1=S (some centres undefined) | 26* | 1
Cc1cc([N+](=O)[O-])nn1CC(=O)N1CCOCC1 | 0 | 0
COc1ccc(NC(=O)Nc2cccc3c2O[C@@H](CN(C)C(=O)NC2CCCCC2)[C@H](C)CN([C@H](C)CO)C3=O)cc1 | 0 | 49*
O=C(C[C@@H]1C=C[C@H](NC(=O)C2CCC2)[C@@H](CO)O1)NCc1ccccc1Cl | 0 | 0
O=C(/C=C/c1cccc(Cl)c1)c1ccc([N+](=O)[O-])o1 | 4 | 0
O=C(C[C@H]1C[C@@H]2c3cc(NC(=O)NC4CCCC4)ccc3O[C@@H]2[C@H](CO)O1)NCCc1ccccc1 | 0 | 0
CN1CCN(C(=O)C[C@H]2C=C[C@H](NS(=O)(=O)c3cccc(F)c3)[C@H](CO)O2)CC1 | 0 | 0
C[C@H]1CN([C@@H](C)CO)C(=O)Cc2cc(NS(C)(=O)=O)ccc2O[C@H]1CN(C)Cc1ccncc1 | 0 | -3
C[C@H](CO)N1C[C@H](C)[C@H](CN(C)Cc2ccncc2)Oc2ccc(NC(=O)CCC(F)(F)F)cc2CC1=O | 0 | 314*
COc1cc(NC(=O)C/C(C)=N/NC(=O)C(=O)NC2CCCCC2)c(OC)cc1Cl | 0 | 11
C[C@H](CO)N1C[C@H](C)[C@@H](CN(C)Cc2ccccc2)Oc2ncc(-c3ccccc3)cc2C1=O | 0 | 0
CCc1ccccc1OCC(=O)Nc1ccc(N2CCCC2)cc1C | 37* | 0
CN(C)C(=O)C[C@H]1CC[C@H]2[C@@H](COC[C@@H](O)CN2CC2CCCCC2)O1 | 0 | 0
O=CNc1ccc2c3c(cccc13)-c1ccccc1-2 | 55* | 1
CCNC(=O)C[C@@H]1CC[C@H]2[C@H](COc3ccc(NC(=O)C4CCCCC4)cc3C(=O)N2C)O1 | 0 | 0
SMILES | XiGFP reactiv | E-sel inducer
COc1ccc(CN(C)Cc2nc(Cc3ccccc3Cl)no2)cc1OC | 33* | 0
Cc1ccc(S(=O)(=O)N(C)C[C@@H]2Oc3ccc(NC(=O)c4ccncc4)cc3C(=O)N([C@H](C)CO)C[C@@H]2C)cc1 | -1 | 2
S=C1NCN(Cc2ccccc2)CN1 | 0 | .
CN1CCS/C1=C/C=C1\SC(=S)N(CC(=O)O)C1=O | 0 | 0
CC(C)NC(=O)Nc1ccc2c(c1)C(=O)N([C@H](C)CO)C[C@H](C)[C@@H](CN(C)S(C)(=O)=O)OCCCC[C@H](C)O2 | 0 | .
C[C@@H]1CN([C@H](C)CO)C(=O)c2cc(NC(=O)NC3CCCCC3)ccc2O[C@H]1CN(C)S(=O)(=O)c1ccc(Cl)cc1 | 0 | 141*
CCN(CC)c1ccc2nc3c4ccccc4c(=O)cc-3oc2c1 | 0 | 203*

Source: PubChem BioAssay (Broad Institute)
